Reference: ChEMBL document CHEMBL5257157, “Biological evaluation of novel amidino substituted coumarin-benzazole hybrids as promising therapeutic agents” (RSC Med Chem, 2023)

Key:
CCRF-CEM = experiment: Antiproliferative activity against human CEM cells assessed as inhibition of cell growth; assay type: functional, cell-based
[1] = Cytotoxicity against human HEL 299 cells assessed as inhibition of cell growth incubated for 72 hrs by CellTiter96 Aqueous One Solution cell proliferation assay; assay type: toxicity, cell-based
Huh-7 = experiment: Cytotoxicity against human Huh-7 cells assessed as inhibition of cell growth incubated for 72 hrs by CellTiter96 Aqueous One Solution cell proliferation assay; assay type: functional
[2] = Cytotoxicity against dog MDCK cells assessed as inhibition of cell growth incubated for 72 hrs by CellTiter96 Aqueous One Solution cell proliferation assay; assay type: toxicity, cell-based, Canis lupus familiaris
Human coronavirus 229E = experiment: Antiviral activity against HCoV-229E infected in human HEL 299 cells assessed as inhibition of virus-induced cytopathogenic effect incubated for 3 to 7 days by MTS assay; assay type: functional, organism-based
Human coronavirus OC43 = experiment: Antiviral activity against HCoV-OC43 infected in human HEL 299 cells assessed as inhibition of virus-induced cytopathogenic effect incubated for 3 to 7 days by MTS assay; assay type: functional, organism-based; settings: Betacoronavirus 1, HEL 299
[3] = Antiviral activity against HCoV-NL63 infected in human Huh-7 cells assessed as inhibition of virus-induced cytopathogenic effect incubated for 3 to 7 days by MTS assay; assay type: functional, cell-based; settings: Human coronavirus NL63, Huh-7
Influenza A virus [4] = experiment: Antiviral activity against influenza virus H1N1 infected in dog MDCK cells assessed as inhibition of virus-induced cytopathogenic effect incubated for 3 to 7 days by MTS assay; assay type: functional, organism-based
Influenza A virus [5] = experiment: Antiviral activity against influenza virus H3N2 infected in dog MDCK cells assessed as inhibition of virus-induced cytopathogenic effect incubated for 3 to 7 days by MTS assay; assay type: functional, organism-based
Influenza B virus = experiment: Antiviral activity against influenza B virus infected in dog MDCK cells assessed as inhibition of virus-induced cytopathogenic effect incubated for 3 to 7 days by MTS assay; assay type: functional, organism-based
[6] = system: Respiratory syncytial virus; experiment: Antiviral activity against RSV infected in human HEL 299 cells assessed as inhibition of virus-induced cytopathogenic effect incubated for 3 to 7 days by MTS assay; assay type: functional, organism-based
Human alphaherpesvirus 1 = experiment: Antiviral activity against HSV-1 KOS infected in human HEL 299 cells assessed as inhibition of virus-induced cytopathogenic effect incubated for 3 to 7 days by MTS assay; assay type: functional, organism-based; settings: Human alphaherpesvirus 1, KOS
Yellow fever virus = experiment: Antiviral activity against Yellow fever virus 17D infected in human Huh-7 cells assessed as inhibition of virus-induced cytopathogenic effect incubated for 3 to 7 days by MTS assay; assay type: functional, organism-based
Zika virus = experiment: Antiviral activity against Zika virus Mr776 infected in human Huh-7 cells assessed as inhibition of virus-induced cytopathogenic effect incubated for 3 to 7 days by MTS assay; assay type: functional, organism-based; settings: Mr776, Huh-7
Sindbis virus = experiment: Antiviral activity against Sindbis virus infected in human Huh-7 cells assessed as inhibition of virus-induced cytopathogenic effect incubated for 3 to 7 days by MTS assay; assay type: functional, organism-based
[7] = Antioxidant activity assessed as ABTS radical scavenging activity incubated for 5 mins by absorbance based microplate reader analysis; assay type: functional
Method in brief: (§1)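 Pure compounds tested in three colorimetric antioxidant assays, each run alongside the reference BHT. […] ABTS: direct reaction with ABTS•+ radical cation, reported as IC50. DPPH: scavenging of the stable DPPH radical by proton or electron donation, reported as IC50. FRAP: reducing power, expressed as mmolFe2+/mmolC.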

[8] = Antioxidant activity assessed as DPPH radical scavenging activity incubated for 5 mins by absorbance based microplate reader analysis; assay type: functional; method in brief: as §1
[9] = Antioxidant activity assessed as reduction of Fe3+ complex to Fe2+ analogue by measuring mmolFe2+/mmolc by FRAP assay; assay type: functional; method in brief: as §1
LN-229 = experiment: Antiproliferative activity against human LN-229 cells assessed as inhibition of cell growth incubated for 72 hrs by CellTiter96 Aqueous One Solution cell proliferation assay; assay type: functional, cell-based; settings: LN-229, 72 h
CAPAN-1 = experiment: Antiproliferative activity against human CAPAN-1 cells assessed as inhibition of cell growth incubated for 72 hrs by CellTiter96 Aqueous One Solution cell proliferation assay; assay type: functional, cell-based; settings: CAPAN-1, 72 h
NCI-H460 = experiment: Antiproliferative activity against human NCI-H460 cells assessed as inhibition of cell growth incubated for 72 hrs by CellTiter96 Aqueous One Solution cell proliferation assay; assay type: functional, cell-based; settings: NCI-H460, 72 h
[10] = Antiproliferative activity against human DND41 cells assessed as inhibition of cell growth incubated for 72 hrs by CellTiter96 Aqueous One Solution cell proliferation assay; assay type: functional, cell-based; settings: DND41, 72 h
HL-60 = experiment: Antiproliferative activity against human HL-60 cells assessed as inhibition of cell growth incubated for 72 hrs by CellTiter96 Aqueous One Solution cell proliferation assay; assay type: functional, cell-based; settings: HL-60, 72 h
K562 = experiment: Antiproliferative activity against human K562 cells assessed as inhibition of cell growth incubated for 72 hrs by CellTiter96 Aqueous One Solution cell proliferation assay; assay type: functional, cell-based; settings: K562, 72 h
Z-138 = experiment: Antiproliferative activity against human Z138 cells assessed as inhibition of cell growth incubated for 72 hrs by CellTiter96 Aqueous One Solution cell proliferation assay; assay type: functional, cell-based; settings: Z-138, 72 h
[11] = Drug localization in nucleolus of human HEp-2 cells at 10 uM incubated for 3 hrs by confocal microscopy analysis; assay type: ADME, subcellular; settings: hep-2, 3 h
Method in brief: (§2)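 Compound autofluorescence was imaged by fluorescence microscopy in Hep-2 cells (ATCC CCL-23). Cells were given 10 μM and incubated for 3 hours to allow cellular uptake before imaging. Localization to subcellular compartments was judged from the fluorescence pattern.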

[12] = Drug localization in nuclear membrane of human HEp-2 cells at 10 uM incubated for 3 hrs by confocal microscopy analysis; assay type: ADME, cell membranes; settings: hep-2, 3 h; method in brief: as §2
[13] = Drug localization in cytoplasm of human HEp-2 cells at 10 uM incubated for 3 hrs by confocal microscopy analysis; assay type: ADME, subcellular; settings: hep-2, 3 h; method in brief: as §2
[14] = Cytotoxicity against human PBMC cells assessed as reduction in cell viability at 0.006 to 4 uM measured after 72 hrs by CellTiter96 Aqueous One Solution cell proliferation assay; assay type: toxicity, cell-based; settings: dose 0.006-4 µM
[15] = Cytotoxicity against human PBMC cells assessed as reduction in cell viability measured after 72 hrs by CellTiter96 Aqueous One Solution cell proliferation assay; assay type: toxicity, cell-based
Method in brief: (§3)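 Normal peripheral blood mononuclear cells from healthy donors were exposed to compound for 72 hours, at concentrations up to a highest dose of 100 μM. Viability is given as a percentage of untreated PBMC control.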

[16] = Cytotoxicity against human PBMC cells assessed as reduction in cell viability at 20 uM measured after 72 hrs by CellTiter96 Aqueous One Solution cell proliferation assay; assay type: toxicity, cell-based; method in brief: as §3
HCT-116 = experiment: Antiproliferative activity against human HCT-116 cells assessed as inhibition of cell growth incubated for 72 hrs by CellTiter96 Aqueous One Solution cell proliferation assay; assay type: functional, cell-based; settings: HCT-116, 72 h

| Compound | CC50 at 72 h [1] [µM] | CC50 (Huh-7) [µM] | CC50 at 72 h [2] [µM] | EC50 (Human coronavirus 229E) [µM] | EC50 (Human coronavirus OC43) [µM] | EC50 [3] [µM] | EC50 (Influenza A virus [4]) [µM] | EC50 (Influenza A virus [5]) [µM] | EC50 (Influenza B virus) [µM] | EC50 [6] [µM] | EC50 (Human alphaherpesvirus 1) [µM] | EC50 (Yellow fever virus) [µM] | EC50 (Zika virus) [µM] | IC50 (LN-229) [µM] | IC50 (CAPAN-1) [µM] | IC50 (NCI-H460) [µM] | IC50 [10] [µM] | IC50 (HL-60) [µM] | IC50 (K562) [µM] | IC50 (Z-138) [µM] | also measured |
| --- | --- | --- | --- | --- | --- | --- | --- | --- | --- | --- | --- | --- | --- | --- | --- | --- | --- | --- | --- | --- | --- |
| CCN(CC)c1ccc2cc(-c3nc4cccnc4s3)c(=N)oc2c1 |  |  |  |  |  |  |  |  |  |  |  |  |  |  |  |  |  |  |  |  | IC50 (CCRF-CEM): 0.17 µM |
| CCN(CC)c1ccc2cc(-c3nc4ccccc4[nH]3)c(=N)oc2c1 |  |  |  |  |  |  |  |  |  |  |  |  |  |  |  |  |  |  |  |  | IC50 (CCRF-CEM): 0.059 µM |
| O=c1oc2ccccc2c(Cl)c1-c1nc2cc(C3=NCCCN3)ccc2[nH]1 | 87.4 | 61.7 | 81.7 | > 100 | > 100 | > 100 | > 100 | > 100 | > 100 | > 100 | > 100 | > 100 | > 100 | > 100 | 69.2 | > 100 | 19.1 | 53.5 | > 100 | 44.5 | EC50 (Sindbis virus): > 100 µM; IC50 [7]: 290 µM; IC50 [8]: 70 µM; Activity [9]: 38.3 mmol/mmol |
| CCN(CC)c1ccc2cc(-c3nc4ccc(C5=NCCCN5)cc4s3)c(=O)oc2c1.Cl | > 100 | 1.8 | 4.2 | 33 | 28.9 | > 100 | > 100 | > 100 | > 100 | 43.4 | 25.5 | > 100 | > 100 | 1.8 | 2 | > 100 | 1.3 | > 100 | > 100 | 1.5 | EC50 (Sindbis virus): > 100 µM; IC50 [7]: 980 µM; Activity [9]: 3.29 mmol/mmol; Drug uptake [11]: Active; Drug uptake [12]: Active; Drug uptake [13]: Active; Activity [14]: > 80%; IC50 at 72 h [15]: 1.7 µM |
| Cc1ccc2oc(=O)c(-c3nc4cc(C5=NCCCN5)ccc4[nH]3)c(Cl)c2c1 | > 100 | 78.7 | 77.1 | > 100 | 74.2 | > 100 | > 100 | > 100 | > 100 | 64.1 | > 100 | > 100 | > 100 | > 100 | 71.9 | > 100 | 16.9 | 64.2 | > 100 | 48.1 | EC50 (Sindbis virus): > 100 µM; IC50 [7]: 460 µM; IC50 [8]: 520 µM; Activity [9]: 47.8 mmol/mmol |
| CCN(CC)c1ccc2cc(-c3nc4cc(C5=NCCN5)ccc4[nH]3)c(=O)oc2c1.Cl | 5.1 | < 0.8 | < 0.8 | > 100 | > 100 | > 100 | > 100 | > 100 | > 100 | > 100 | > 100 | > 100 | > 100 | 1.4 | 1.7 | 1.8 | 0.3 | 2.1 | 1.9 | 1.5 | EC50 (Sindbis virus): > 100 µM; IC50 [7]: 170 µM; IC50 [8]: 140 µM; Activity [9]: 28.4 mmol/mmol; Drug uptake [11]: Active; Drug uptake [12]: Active; Activity [16]: 60%; Activity [14]: > 80%; IC50 at 72 h [15]: 1.6 µM |
| COC(=O)Nc1nc2cc(C(=O)c3cccs3)ccc2[nH]1 [NOCODAZOLE] |  |  |  |  |  |  |  |  |  |  |  |  |  | 0.1 | 0.13 | 0.25 | 0.47 | 0.1 | 0.07 | 0.31 | IC50 (HCT-116): 0.13 µM |
| CCN(CC)c1ccc2cc(-c3nc4cc(C5=NCCCN5)ccc4[nH]3)c(=O)oc2c1 | > 100 | > 100 | 43.4 | > 100 | > 100 | > 100 | > 100 | > 100 | > 100 | 73.3 | > 100 | 72.6 | 77.7 | 97 | 66.7 | > 100 | 10.8 | 63.8 | 63.5 | 67.3 | EC50 (Sindbis virus): > 100 µM; IC50 [7]: 110 µM; IC50 [8]: 610 µM; Activity [9]: 28.8 mmol/mmol |
